Assay results as given in ChEMBL document CHEMBL3864147, “Antioxidant and anti-inflammatory neolignans from the seeds of hawthorn” (Bioorg Med Chem Lett, 2016).

Columns and labels:
[1] = Antiinflammatory activity in mouse RAW264.7 cells assessed as inhibition of LPS-induced nitric oxide production at 100 uM after 24 hrs by Griess assay relative to control; format: functional; settings: RAW264.7, 24 h
In short: (§1)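 RAW264.7 cells (5 × 10^5/mL) pre-treated with samples at 100, 50, 10 or 1 µM, then LPS (100 ng/mL) for 24 h. Nitrite in medium measured by mixing with equal volume Griess reagent (1% sulfanilamide in 5% H3PO4, 0.1% N-naphthyl-ethylenediamine), 10 min at 37 °C, absorbance 540 nm; quantified against NaNO2 standard curve; minocycline as positive control.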

[2] = Antiinflammatory activity in mouse RAW264.7 cells assessed as inhibition of LPS-induced nitric oxide production at 50 uM after 24 hrs by Griess assay relative to control; format: functional; settings: RAW264.7, 24 h; in short: as §1
[3] = Antioxidant activity assessed as ABTS radical scavenging activity after 30 mins; format: functional
In short: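 ABTS radical generated by 7 mM ABTS plus 2.4 mM potassium persulfate, 12 h dark at room temperature, diluted in ethanol to OD 0.700 at 734 nm. Samples at several concentrations mixed with ABTS+ solution, 30 min at 37 °C, read at 734 nm; ethanol blank; percent scavenging calculated relative to blank.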

[4] = Antiinflammatory activity in mouse RAW264.7 cells assessed as inhibition of LPS-induced TNFalpha production at 1 uM after 24 hrs by ELISA relative to control; format: functional; settings: RAW264.7, 24 h
In short: (§2)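 RAW264.7 cells plated at 5 × 10^5/mL, pre-treated with samples at 100, 50, 10 or 1 µM, then stimulated with LPS (100 ng/mL) for 24 h. TNF-α in the medium measured by ELISA kit per manufacturer's instructions and quantified from a standard curve; silybin as positive control.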

[5] = Antioxidant activity assessed as DPPH radical scavenging activity incubated in dark for 30 mins; format: functional
In short: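 Samples (0.4 mM stock, 5–40 µL series) and DPPH (2 mM stock, 20 µL) in ethanol, made to 200 µL with ethanol; incubated 30 min in dark at 37 °C; absorbance at 517 nm. Ethanol replaced sample as blank.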

[6] = Antioxidant activity assessed as ferric ion reducing activity by measuring Fe2+ levels using fe3+-TPTZ at 750 ug/ml after 30 mins by FRAP assay; format: functional
In short: (§3)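 FRAP reagent: 300 mM acetate buffer pH 3.6, 10 mM TPTZ in 40 mM HCl, 20 mM FeCl3. Sample (3000, 1500, 750, 375 µg/mL solutions) mixed with reagent, 30 min at 37 °C, absorbance 593 nm. Values expressed as µM Fe2+ from FeSO4 calibration curve (5–450 µM).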

[7] = Antiinflammatory activity in mouse RAW264.7 cells assessed as inhibition of LPS-induced nitric oxide production at 1 uM after 24 hrs by Griess assay relative to control; format: functional; settings: RAW264.7, 24 h; in short: as §1
[8] = Antiinflammatory activity in mouse RAW264.7 cells assessed as inhibition of LPS-induced TNFalpha production after 24 hrs by ELISA; format: functional, cell-based; settings: RAW264.7, 24 h; in short: as §2
[9] = Antiinflammatory activity in mouse RAW264.7 cells assessed as inhibition of LPS-induced nitric oxide production after 24 hrs by Griess assay; format: functional, cell-based; settings: RAW264.7, 24 h; in short: as §1
[10] = Antioxidant activity assessed as ferric ion reducing activity by measuring Fe2+ levels using fe3+-TPTZ at 3000 ug/ml after 30 mins by FRAP assay; format: functional; in short: as §3
[11] = Antiinflammatory activity in mouse RAW264.7 cells assessed as inhibition of LPS-induced TNFalpha production at 100 uM after 24 hrs by ELISA relative to control; format: functional; settings: RAW264.7, 24 h; in short: as §2
[12] = Antioxidant activity assessed as ferric ion reducing activity by measuring Fe2+ levels using fe3+-TPTZ at 1500 ug/ml after 30 mins by FRAP assay; format: functional; in short: as §3
[13] = organism: Mus musculus; assay: Cytotoxicity against mouse RAW264.7 cells assessed as effect on cell viability at 100 uM preincubated for 1 hr followed by LPS stimulation measured after 24 hrs by MTT assay; format: toxicity, cell-based; settings: raw264.7, 24 h
In short: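 RAW264.7 cells in DMEM with 10% FBS and penicillin/streptomycin at 37 °C, 5% CO2, seeded 5 × 10^5 cells/well; treated with samples (100 µM) 1 h, then LPS (100 ng/mL) 24 h. MTT (0.25 mg/mL) added for 4 h; formazan read at 540 nm; untreated cells as control.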

[14] = Antioxidant activity assessed as ferric ion reducing activity by measuring Fe2+ levels using fe3+-TPTZ at 375 ug/ml after 30 mins by FRAP assay; format: functional; in short: as §3
[15] = Antiinflammatory activity in mouse RAW264.7 cells assessed as inhibition of LPS-induced TNFalpha production at 50 uM after 24 hrs by ELISA relative to control; format: functional; settings: RAW264.7, 24 h; in short: as §2
[16] = Antiinflammatory activity in mouse RAW264.7 cells assessed as inhibition of LPS-induced nitric oxide production at 10 uM after 24 hrs by Griess assay relative to control; format: functional; settings: RAW264.7, 24 h; in short: as §1
[17] = Antiinflammatory activity in mouse RAW264.7 cells assessed as inhibition of LPS-induced TNFalpha production at 10 uM after 24 hrs by ELISA relative to control; format: functional; settings: RAW264.7, 24 h; in short: as §2

COc1cc([C@H](O)[C@@H](CO)Oc2ccc([C@@H](O)[C@H](O)CO)cc2OC)ccc1O
inhibition at 100 µM [1]: 6.3% | inhibition at 50 µM [2]: 3.1% | IC50 [3]: 9.5 µM | inhibition at 1 µM [4]: 3.9% | IC50 [5]: 82.4 µM | Activity [6]: 16 µmol/L | inhibition at 1 µM [7]: -3.6% | IC50 [8]: 84.4 µM | IC50 [9]: > 100 µM | Activity [10]: 55.8 µmol/L | inhibition at 100 µM [11]: 55.6% | Activity [12]: 29.4 µmol/L | Activity [13]: Non-Toxic | Activity [14]: 9.4 µmol/L | inhibition at 50 µM [15]: 32.3% | inhibition at 10 µM [16]: 1.1% | inhibition at 10 µM [17]: 26.2%

COc1cc([C@@H](O)[C@H](CO)Oc2ccc([C@@H](OC)[C@H](CO)c3ccc(O)c(OC)c3)cc2OC)ccc1O
inhibition at 100 µM [1]: 57.3% | inhibition at 50 µM [2]: 34.2% | IC50 [3]: 5.9 µM | inhibition at 1 µM [4]: 1.3% | IC50 [5]: 43.6 µM | Activity [6]: 89.5 µmol/L | inhibition at 1 µM [7]: 7% | IC50 [8]: > 100 µM | IC50 [9]: 97.3 µM | Activity [10]: 116 µmol/L | inhibition at 100 µM [11]: 18.4% | Activity [12]: 121 µmol/L | Activity [13]: Non-Toxic | Activity [14]: 60.8 µmol/L | inhibition at 50 µM [15]: 5.2% | inhibition at 10 µM [16]: 19.2% | inhibition at 10 µM [17]: 3.2%
